In ChEMBL document CHEMBL1157313, “Metabolites from the marine-derived fungus Chromocleista sp. isolated from a deep-water sediment sample collected in the Gulf of Mexico” (2006):
In brackets after ≈: the same amount, converted by molar mass. Activity calls are given as the source filed them. No cut-off for these calls is given here.

Key:
A549 = test: Cytotoxicity against human A549 cells at 5 ug/mL after 72 hrs by MTT assay; type: functional, cell-based
In short: (§1)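 Cells exposed to compound at 5 µg/mL for 72 h in 96-well format; viability read spectrophotometrically with MTT.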

Staphylococcus aureus = test: Antibacterial activity against Staphylococcus aureus ATCC 29213 at 50 ug/mL after 18 hrs by broth microdilution technique; type: functional, organism-based
In short: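 MIC by standard broth microdilution in cation-supplemented Mueller-Hinton broth; plates incubated 18 h at 37 °C; tested at 50 µg/mL.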

P388 = test: Cytotoxicity against mouse P388 cells at 5 ug/mL after 45 hrs by MTT assay; type: functional, cell-based
In short: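 Murine leukemia cells incubated 45 h with compound at 5 µg/mL in 96-well plates; cytotoxicity read spectrophotometrically using MTT.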

Candida albicans [1] = test: Antifungal activity against Candida albicans ATCC 44506 up to 50 ug/mL after 18 hrs by broth microdilution method; type: functional, organism-based
In short: (§2)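 MIC by standard broth microdilution with Sabouraud dextrose broth as growth medium; plates incubated 18 h at 37 °C.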

NCI/ADR-RES = test: Cytotoxicity against human NCI-ADR-RES cells at 5 ug/mL after 72 hrs by MTT assay; type: functional, cell-based; in short: as §1
PANC-1 = test: Cytotoxicity against human PANC1 cells at 5 ug/mL after 72 hrs by MTT assay; type: functional, cell-based; in short: as §1
Candida albicans [2] = test: Antifungal activity against Candida albicans ATCC 44506 after 18 hrs by broth microdilution method; type: functional; details: ATCC 44506, 18 h; in short: as §2

| SMILES | Activity (A549) | Activity (Staphylococcus aureus) | Activity (P388) | Activity (Candida albicans [1]) | Activity (NCI/ADR-RES) | Activity (PANC-1) | MIC (Candida albicans [2]) |
| --- | --- | --- | --- | --- | --- | --- | --- |
| O=C1N[C@@H](Cc2ccccc2)C(=O)N2CCC=C12 | inactive | inactive | inactive | inactive | inactive | inactive |  |
| O=C1[C@H](Cc2ccccc2)NC(=O)[C@@]2(O)CCCN12 | inactive | inactive | inactive | inactive | inactive | inactive |  |
| O=C1C(O)=C(c2ccc(O)cc2)[C@@H]2CCCN12 | inactive | inactive | inactive |  | inactive | inactive | 25 µg/mL (≈ 108 µM) |
| O=C1[C@H](Cc2ccccc2)NC(=O)[C@]2(O)CCCN12 | inactive | inactive | inactive | inactive | inactive | inactive |  |
